Measurements from paper PMC12335033 (BMC Oral Health, 2025).
Where a SMILES comes first, the peptide text is derived from it.

Assays:
rat type I collagen [1] = biological target: rat type I collagen (Rattus norvegicus, UniProt P02454+P02466); experiment: SPR affinity of peptides for type I collagen; assay type: binding; conditions: for Rmax: SPR, 1:1 binding; for kon: read-out: 1:1 binding ka; for koff: read-out: Kd (dissociation rate constant)
Outline: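 Rat type I collagen preconcentrated in sodium acetate (pH 5.0) and amine-coupled to a CM5 chip. Peptide in sodium acetate buffer at five concentrations, 30 µL/min; 100 s contact, 80 s dissociation. Regeneration with glycine 2.0 for 30 s. Three cycles, multicycle kinetics; K_D calculated.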

[2] = Mechanical properties of remineralized dentin; set-up: species or system human; conditions: compared with MDP-a group; 2 w mineralization
Outline: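 Nanoindentation of the new mineral layer on dentin slices after 2 w of remineralization, tested alongside sound and etched slices. Conditions: 10 mN force, 10 s loading, 2 s hold, Poisson's ratio 0.28. Five points per sample, nine samples per group. Elastic modulus and microhardness derived from load–displacement curves; one-way ANOVA with Tukey.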

collagen membrane [3] = experiment: TGA of mineralized collagen membrane; conditions: 0.1 mM peptide, 37 °C, 7 d; n = 9; p < 0.0001
type I collagen fiber = experiment: Collagen fiber mineralization, TEM/SAED/EDS; conditions: 0.1 mM peptide, 7 d; for electron density distribution of collagen fiber (TEM): 3.90 mM CaCl2, 3.83 mM Na2HPO4, pH 7.0, 37 °C; for SAED arc-shaped patterns (hkl) of hydroxyapatite: 37 °C, control one ring (300); for calcium and phosphate distribution (EDS) / fiber mineralization: pH 7.0, 37 °C; for fiber mineralization: TEM
Outline: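 Type I collagen fibers self-assembled in 50 mM glycine/200 mM KCl (pH 9.2), room temperature, 20 min, on nickel grids at 37 °C for 12 h, then fixed in 0.05% glutaraldehyde for 1 h. Grids immersed at 37 °C for 7 d in 3.90 mM CaCl₂/3.83 mM Na₂HPO₄ (pH 7.0) with 0.1 mM peptide, changed every 24 h. Peptide-free control. Rinsed, ethanol-dehydrated; TEM, SAED, EDS.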

[4] = TEM/SAED/EDS of calcium phosphate; assay type: physicochemical; conditions: TEM; 0.1 mM peptide, pH 7.0; control: irregularly shaped aggregates
[5] = Dentin slice remineralization, SEM and tubule plugging rate; set-up: species or system human; conditions: 0.1 mM peptide 12 h; for plugging rate of dentinal tubules vs control: SEM 3,000×, p < 0.0001; for dentinal tubule diameters (SEM surface) / mineral depth in dentin tubules (SEM cross section) / mineral growth on dentin (SEM surface): then artificial saliva pH 7.0, 2 w
Outline: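 Human third-molar crown dentin cut to 5 × 5 × 2 mm slices and polished. Etched with 35% phosphoric gel for 30 s, 5.25% NaOCl for 1 min, sonicated 10 min. Soaked in 0.1 mM peptide for 12 h, rinsed, then 2 w in artificial saliva (pH 7.0) refreshed daily. Peptide-free control. SEM of surface and cross-section; plugging rate from open-tubule counts at 3,000×; n = 9; one-way ANOVA with Tukey.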

collagen membrane [6] = experiment: Calcium ion adsorption by collagen membrane, ICP-MS; conditions: 0.1 mM peptide, pH 7.0, 37 °C, 7 d, n = 9, p < 0.0001
type I collagen = conditions: isothermal titration calorimetry and enzyme-linked immunosorbent assays; ref [14] (Lei et al.); cited from earlier work
rat type I collagen [7] = biological target: rat type I collagen (rat, UniProt P02454 152-1207; P02466 86-1125); experiment: SPR
Chain of rat type I collagen (rat, UniProt P02454 152-1207; P02466 86-1125) (P02454 152-1207, chain 1 of 2): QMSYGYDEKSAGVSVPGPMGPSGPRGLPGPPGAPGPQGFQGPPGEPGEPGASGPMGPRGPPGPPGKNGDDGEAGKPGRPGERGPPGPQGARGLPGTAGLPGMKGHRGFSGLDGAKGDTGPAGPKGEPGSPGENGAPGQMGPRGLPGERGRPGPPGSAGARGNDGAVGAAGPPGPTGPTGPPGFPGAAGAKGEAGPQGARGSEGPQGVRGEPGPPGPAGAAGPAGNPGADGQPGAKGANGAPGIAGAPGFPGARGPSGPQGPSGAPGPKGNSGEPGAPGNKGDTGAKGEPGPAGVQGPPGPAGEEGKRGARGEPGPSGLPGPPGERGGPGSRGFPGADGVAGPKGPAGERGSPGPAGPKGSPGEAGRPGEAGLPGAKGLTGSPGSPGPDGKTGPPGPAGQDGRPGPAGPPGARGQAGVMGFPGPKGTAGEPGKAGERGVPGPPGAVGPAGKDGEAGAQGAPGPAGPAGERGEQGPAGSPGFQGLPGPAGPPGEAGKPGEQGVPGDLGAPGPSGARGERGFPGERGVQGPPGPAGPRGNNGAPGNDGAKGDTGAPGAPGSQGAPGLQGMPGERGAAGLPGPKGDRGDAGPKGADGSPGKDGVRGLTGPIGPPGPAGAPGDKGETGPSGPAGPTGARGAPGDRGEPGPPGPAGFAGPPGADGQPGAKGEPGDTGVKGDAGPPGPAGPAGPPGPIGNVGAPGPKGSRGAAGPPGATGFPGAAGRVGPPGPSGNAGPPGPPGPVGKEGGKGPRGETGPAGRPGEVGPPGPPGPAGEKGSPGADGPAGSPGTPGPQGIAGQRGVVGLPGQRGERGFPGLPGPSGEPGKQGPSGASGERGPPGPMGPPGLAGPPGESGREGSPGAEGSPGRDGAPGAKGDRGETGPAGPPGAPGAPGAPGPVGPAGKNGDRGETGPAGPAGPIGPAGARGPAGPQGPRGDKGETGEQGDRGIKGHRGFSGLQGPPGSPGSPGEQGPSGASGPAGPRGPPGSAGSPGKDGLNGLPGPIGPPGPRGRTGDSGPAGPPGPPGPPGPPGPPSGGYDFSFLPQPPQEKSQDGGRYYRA
Chain of rat type I collagen (rat, UniProt P02454 152-1207; P02466 86-1125) (P02466 86-1125, chain 2 of 2): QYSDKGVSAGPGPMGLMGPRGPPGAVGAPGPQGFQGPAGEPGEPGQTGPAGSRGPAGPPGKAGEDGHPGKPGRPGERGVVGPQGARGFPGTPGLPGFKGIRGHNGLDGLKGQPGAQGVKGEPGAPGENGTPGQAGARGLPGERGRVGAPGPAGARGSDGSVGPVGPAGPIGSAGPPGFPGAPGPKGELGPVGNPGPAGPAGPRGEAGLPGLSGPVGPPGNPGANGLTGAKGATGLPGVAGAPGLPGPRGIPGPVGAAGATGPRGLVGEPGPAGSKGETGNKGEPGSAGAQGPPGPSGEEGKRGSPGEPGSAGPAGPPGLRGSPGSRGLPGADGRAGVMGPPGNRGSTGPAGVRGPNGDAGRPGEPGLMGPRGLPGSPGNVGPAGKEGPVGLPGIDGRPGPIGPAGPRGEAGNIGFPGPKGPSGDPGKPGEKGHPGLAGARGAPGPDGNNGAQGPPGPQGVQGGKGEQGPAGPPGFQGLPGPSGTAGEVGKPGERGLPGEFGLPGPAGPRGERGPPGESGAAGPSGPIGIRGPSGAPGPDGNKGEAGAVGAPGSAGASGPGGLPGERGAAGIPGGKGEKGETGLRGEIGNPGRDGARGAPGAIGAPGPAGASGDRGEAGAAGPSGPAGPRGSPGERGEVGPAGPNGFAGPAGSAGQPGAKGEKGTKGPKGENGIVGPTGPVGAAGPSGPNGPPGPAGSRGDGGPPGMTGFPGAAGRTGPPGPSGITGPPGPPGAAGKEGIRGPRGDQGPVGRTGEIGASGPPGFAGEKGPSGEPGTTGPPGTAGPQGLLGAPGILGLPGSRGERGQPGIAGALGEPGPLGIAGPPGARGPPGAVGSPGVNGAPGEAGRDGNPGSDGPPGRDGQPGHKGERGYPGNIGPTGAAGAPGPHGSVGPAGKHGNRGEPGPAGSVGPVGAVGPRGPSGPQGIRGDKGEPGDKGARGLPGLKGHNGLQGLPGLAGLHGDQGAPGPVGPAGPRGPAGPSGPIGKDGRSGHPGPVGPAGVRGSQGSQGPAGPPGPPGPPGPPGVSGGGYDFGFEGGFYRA

| Molecule | Rmax (rat type I collagen [1]) | kon (rat type I collagen [1]) | koff (rat type I collagen [1]) | electron density distribution of collagen fiber (TEM) (type I collagen fiber) | SAED arc-shaped patterns (hkl) of hydroxyapatite (type I collagen fiber) | calcium and phosphate distribution (EDS) (type I collagen fiber) | fiber mineralization (type I collagen fiber) | morphology of particles [4] | plugging rate of dentinal tubules vs control ([5]; artificial saliva 2 w, n = 9) | dentinal tubule diameters (SEM surface) [5] | mineral depth in dentin tubules (SEM cross section) [5] | mineral growth on dentin (SEM surface) [5] | Kd (rat type I collagen [7]) | also measured |
| --- | --- | --- | --- | --- | --- | --- | --- | --- | --- | --- | --- | --- | --- | --- |
| CC(C)C[C@H](NC(=O)[C@H](CC(N)=O)NC(=O)[C@H](CS)NC(=O)[C@H](CO)NC(=O)[C@H](CCC(=O)O)NC(=O)[C@H](CCCCN)NC(=O)[C@@H]1CCCN1C(=O)[C@@H](N)CS)C(=O)N[C@@H](Cc1ccccc1)C(=O)N[C@H](C(=O)N[C@@H](CC(C)C)C(=O)N[C@@H](CCCCN)C(=O)N[C@@H](CC(=O)O)C(=O)N[C@@H](CC(=O)O)C(=O)N[C@@H](CO)C(=O)N[C@@H](CO)C(=O)N[C@@H](CC(=O)O)C(=O)N[C@@H](CO)C(=O)N[C@@H](CO)C(=O)N[C@@H](CC(=O)O)C(=O)N[C@@H](CO)C(=O)N[C@@H](CO)C(=O)O)C(C)C [MDP-3DSS] (H-CPKESCNLFVLKDDSSDSSDSS-OH; N-terminus and C-terminus assumed) | 65526.7 RU | 30800 M⁻¹ s⁻¹ | 0.58 s⁻¹ | uniform and dense electron distribution, with significantly increased electron density, indicating a highly mineralized structure | 002,112,401,122 | highly concentrated along the fiber axis, with a minimal presence of these ions outside the fiber | evident fiber mineralization | aggregated particles arranged in loose chains | increased significantly | significantly reduced | 7 μm | dense mineral growth was observed on the surface and inside the dentinal tubules |  | elastic modulus and microhardness relative to sound dentin [2]: closer to those of sound dentin group; residual mineral content (TGA) (collagen membrane [3]): highest residual mineral content; plugging rate of dentinal tubules, MDP-3DSS vs MDP-a ([5]; artificial saliva 2 w, n = 9, p = 0.0019): greater plugging rate of dentinal tubules; calcium ion adsorption by collagen membrane, MDP-3DSS vs MDP-a (collagen membrane [6]): promoted the adsorption of calcium ions by collagen more effectively than MDP-a |
| CC(C)C[C@H](NC(=O)[C@H](CC(N)=O)NC(=O)[C@H](CS)NC(=O)[C@H](CO)NC(=O)[C@H](CCC(=O)O)NC(=O)[C@H](CCCCN)NC(=O)[C@@H]1CCCN1C(=O)[C@@H](N)CS)C(=O)N[C@@H](Cc1ccccc1)C(=O)N[C@H](C(=O)N[C@@H](CC(C)C)C(=O)N[C@@H](CCCCN)C(=O)N[C@@H](CC(=O)O)C(=O)O)C(C)C [CBP1495, reference compound] (H-CPKESCNLFVLKD-OH; N-terminus and C-terminus assumed) | 190942.7 RU | 10600 M⁻¹ s⁻¹ | 0.624 s⁻¹ |  |  |  |  |  |  |  |  |  |  | binding to type I collagen (type I collagen): can bind to type I collagen with strong affinity |
| CC(C)C[C@H](NC(=O)[C@H](Cc1c[nH]c2ccccc12)NC(=O)[C@H](CS)NC(=O)[C@H](CO)NC(=O)[C@H](Cc1c[nH]c2ccccc12)NC(=O)[C@H](Cc1c[nH]c2ccccc12)NC(=O)[C@H](CC(=O)O)NC(=O)[C@@H](N)CS)C(=O)N[C@@H](CC(=O)O)C(=O)N[C@H](C(=O)N[C@@H](CC(C)C)C(=O)N[C@@H](CCCCN)C(=O)N[C@@H](CC(=O)O)C(=O)O)C(C)C [MDP-a] (H-CDWWSCWLDVLKD-OH; N-terminus and C-terminus assumed) | 53152.0 RU | 32900 M⁻¹ s⁻¹ | 0.594 s⁻¹ | increase in electron density, the distribution along the collagen fiber was notably uneven, with a substantial amount of electrons present outside the fiber | 002,300 | more scattered along the fiber axis | evident fiber mineralization | uneven, dense, spherical aggregated particles | increased significantly | significantly reduced | 7 μm | dense mineral growth was observed on the surface and inside the dentinal tubules |  |  |
| CPKESCNLFVLKD [CBP1495] |  |  |  |  |  |  |  |  |  |  |  |  | 59 µM |  |
| CDWWSCWLDVLKD [MDP-a] |  |  |  |  |  |  |  |  |  |  |  |  | 18 µM |  |
| CPKESCNLFVLKDDSSDSSDSS [MDP-3DSS] |  |  |  |  |  |  |  |  |  |  |  |  | 18.9 µM |  |
